Read-outs that look alike come from different tables or passages of the source.
How the values were obtained:
HUVEC [1] = test: HUVEC proliferation assay using [3H]-thymidine incorporation; format: cell-based, human
HUVEC [2] = test: HUVEC cell-viability assay using calcein-AM; format: cell-based, human; settings: for IC50: Homo sapiens, HUVEC, read-out: IC50 Calcein-AM HUVEC
HeLa = HeLa proliferation assay, 3H-T uptake; format: cell-based; settings: for IC50: Homo sapiens, HeLa, read-out: IC50 3H-T Uptake HeLa
sirtuin 1 (SIRT1) = settings: read-out: IC50 SIRT1; cited from earlier work
HFF = HFF cell-viability assay using calcein-AM; format: cell-based, human; settings: for IC50: Homo sapiens, HFF, read-out: IC50 Calcein-AM HFF
hMetAP2 = hMetAP2 (Homo sapiens, UniProt P50579); test: human MetAP2 enzyme assay; format: biochemical
SIRT1 = test: Immunoblot of Ac-p53; format: cell-based, human; settings: for Immunoblot Ac-p53: compound treated HUVEC lysates, 24 h, signal relative to DMSO = 1.0; for effect on the levels of Ac-p53: up to 10 μM, data not shown
Outline: (§1)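 HUVEC were exposed to test compound for 24 h, typically at 5 μM (some up to 10 μM), with DMSO as negative control. Lysates were immunoblotted for Met-14-3-3γ, 14-3-3γ, Ac-p53 and total p53. Band densities were taken as Met-14-3-3γ/14-3-3γ and Ac-p53/p53 per lane, relative to DMSO = 1.0. Ac-p53 was scored −(<2.0), +(2.0–7.0), ++(7.1–11.6), +++(>11.6).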

MetAP = test: Immunoblot of Met-14-3-3γ; format: cell-based, human; settings: for Immunoblot Met-14-3-3γ: compound treated HUVEC lysates, 24 h, signal relative to DMSO = 1.0; for effect on the levels of Met-14-3-3γ: up to 10 μM, HUVEC, data not shown
Outline: as §1

Jurkat-T = test: Jurkat T proliferation assay, 3H-T uptake; format: cell-based; settings: for IC50: Homo sapiens, Jurkat, read-out: IC50 3H-T Uptake Jurkat-T
hMetAP1 = hMetAP1 (Homo sapiens, UniProt P53582); test: human MetAP1 enzyme assay; format: biochemical; settings: for IC50: 10 μM Co2+; for b = bottom value in the dose-response curve, hMetAP1: noted only when above 15%
[3] = Metal complexation by UV-vis spectra in MetAP assay buffer; format: physicochemical; settings: 10 μM in MetAP assay buffer
Outline: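 UV–vis absorption spectra recorded for the test compound at 10 μM in MetAP assay buffer, without and with metal ions. Metals were added as MnCl2 or CoCl2 at 10 μM, a buffer and metal level chosen to emulate the enzyme assay. Complexation was read as shifts in λmax and changes in band intensity.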

HUVEC [4] = test: Cytotoxicity seen on treatment of HUVEC for immunoblotting; format: cell-based, human; settings: 0.5 μM for 24 h
HUVEC [5] = test: DCF-DA assay of ROS levels in HUVEC; format: cell-based, human; settings: HUVEC treated with 10 μM, data not shown
[6] = Homo sapiens, HUVEC, read-out: IC50 HUVEC, proliferation, 3H-T uptake
[7] = Homo sapiens, HUVEC, read-out: IC50 HUVEC
[8] = read-out: IC50 HUVEC, proliferation, 3H-T uptake
[9] = read-out: IC50 hMetAP2, enzyme assay, 10 μM Mn2+
[10] = read-out: IC50 hMetAP1, enzyme assay

hMetAP2, sequence (P50579 whole entry): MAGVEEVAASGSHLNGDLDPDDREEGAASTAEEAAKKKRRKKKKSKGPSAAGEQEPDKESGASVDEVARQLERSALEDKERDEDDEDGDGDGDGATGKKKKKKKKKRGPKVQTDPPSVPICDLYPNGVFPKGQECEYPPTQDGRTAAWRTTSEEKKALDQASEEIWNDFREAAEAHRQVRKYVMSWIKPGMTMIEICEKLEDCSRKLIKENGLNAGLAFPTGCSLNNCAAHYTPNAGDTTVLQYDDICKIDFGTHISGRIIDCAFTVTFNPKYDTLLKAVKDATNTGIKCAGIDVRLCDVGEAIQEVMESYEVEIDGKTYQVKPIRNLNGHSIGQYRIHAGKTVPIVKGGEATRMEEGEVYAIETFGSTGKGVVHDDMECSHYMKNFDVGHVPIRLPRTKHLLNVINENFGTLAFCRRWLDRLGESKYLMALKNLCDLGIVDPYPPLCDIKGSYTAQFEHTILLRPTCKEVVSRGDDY

| SMILES | IC50 (HUVEC [2]) [µM] | IC50 (HeLa) [µM] | b = bottom value of the curve, Calcein-AM HFF (HFF) [%] | IC50 (HFF) [µM] | Immunoblot Ac-p53 (SIRT1) | Immunoblot Met-14-3-3γ (MetAP) | IC50 (Jurkat-T) [µM] | IC50 (HUVEC [1]; [7]) [µM] | IC50 (hMetAP2) [µM] | IC50 (hMetAP1; IC50 hMetAP1, enzyme assay) [µM] | complexation with Mn2+ and Co2+ ions (UV-vis) [3] | effect on the levels of Ac-p53 (SIRT1; HUVEC) | effect on the levels of Met-14-3-3γ (MetAP) | other results |
| --- | --- | --- | --- | --- | --- | --- | --- | --- | --- | --- | --- | --- | --- | --- |
| O=[N+]([O-])c1ccc(O)c2ncccc12 [Entry 5, Nitroxoline, reference compound] | 5.13 ± 1.2 | 3.97 ± 0.9 | 21 | 3.69 ± 1 | ++ (++, 7.1–11.6) | + (+, ≥1.5) | 1.58 ± 0.3 |  |  |  |  |  |  | IC50 (HUVEC [1]; [6]): 1.9 ± 0.3 µM; IC50 (sirtuin 1 (SIRT1)): 20.2 µM; inhibition at 10 µM (hMetAP2; read-out: inhibition of MetAP2 activity in HTS): > 90% |
| COc1ccc(N2CCN(Cc3cc(Cl)c4cccnc4c3O)CC2)cc1 [Entry 17, 5-Chloro-7-((4-(4-methoxyphenyl)piperazin-1-yl)methyl)-quinolin-8-ol] |  |  |  |  | + (+, 2.0–7.0) | − (−, >1.5) |  | 1.46 ± 0.33 | > 15 | > 15 |  |  |  | level of Ac-p53 compared to DMSO treated cells (SIRT1; 10 μM, HUVEC): did increase |
| Oc1c(C(c2ccccc2)N2CCOCC2)cc(Cl)c2cccnc12 (centres unmarked) [Entry 18, 5-Chloro-7-(morpholino(phenyl)methyl)quinolin-8-ol] | 3.55 ± 0.9 |  | 18 | 3.66 ± 0.7 |  |  |  | 1.92 ± 0.6 |  | 14 |  |  |  |  |
| O=C(Nc1cc(Cl)cc(Cl)c1)Oc1ccc(Cl)c2cccnc12 [Entry 24, 5-Chloroquinolin-8-yl 3,5-dichlorophenylcarbamate] | 0.746 ± 0.19 |  | 17 | 2.69 ± 0.5 |  |  |  |  | 0.024 ± 0.007 | > 15 | lack of complexation |  |  | IC50 (HUVEC [1]; [6]): 0.324 ± 0.06 µM; cytotoxicity in HUVEC (HUVEC [4]): not enough cells were left |
| Cc1ccc(S(=O)(=O)Nc2cccc3cccnc23)cc1 [Entry 32, 8-quinolinyl p-toluenesulfonamide] | 1.47 ± 0.2 | 1.12 ± 0.2 | 21 | 0.909 ± 0.12 | − (−, <2.0) | − (−, >1.5) | 0.79 ± 0.08 | 0.308 ± 0.04 | > 15 | 6.97 ± 0.25 |  | no effect | no effect | b = bottom value in the dose-response curve, hMetAP1 (hMetAP1): 21% |
| O=Nc1ccc(O)c2ncccc12 [Entry 33, 5-nitrosoquinolin-8-ol] | 3.72 ± 0.8 | 0.64 ± 0.2 | 17 | 9.08 ± 1.2 | + (+, 2.0–7.0) | − (−, >1.5) | 0.36 ± 0.07 | 0.364 ± 0.2 | > 50 | > 15 |  |  |  | ROS levels (DCF-DA) (HUVEC [5]): failed to observe any significant increase; affinity for Mn2+ (UV-vis) [3]: very little affinity |
| Nc1ccc(O)c2ncccc12 [Entry 34, 5-aminoquinolin-8-ol] | 1.84 | 2.36 ± 0.5 | 38 | 37.3 ± 2.1 | − (−, <2.0) | − (−, >1.5) | 1.28 ± 0.3 | 0.218 ± 0.04 | 11.9 | 8.92 ± 1.2 |  | no effect | no effect | b = bottom value of the curve, Calcein-AM HUVEC (HUVEC [2]): 19%; more potent against HUVEC than HeLa (HeLa; 3H-T uptake): about 8 times; selectivity for HUVEC inhibition than HFF (HFF; calcein-AM): ~30 times; b = bottom value in the dose-response curve, hMetAP2 (hMetAP2; noted only when above 15%): 26%; more potent against HUVEC than Jurkat T (Jurkat-T; 3H-T uptake): about 8 times |
| O=C(Nc1ccc(O)c2ncccc12)c1ccccc1 [Entry 40] |  |  |  |  | +++ (+++, >11.6) | + (+, ≥1.5) |  |  |  |  | signs of complex formation |  |  | IC50 (HUVEC [1]; [8]): 0.789 ± 0.11 µM; IC50 (hMetAP2; [9]): > 40 µM; IC50 (hMetAP1; [10]): 6.45 µM |
| Nc1cc(Cl)c2cccnc2c1O [Entry 45] |  |  |  |  | − (−, <2.0) | − (−, >1.5) |  |  |  |  |  | no effect | no effect | IC50 (HUVEC [1]; [8]): 0.273 ± 0.07 µM; IC50 (hMetAP2; [9]): > 15 µM; IC50 (hMetAP1; [10]): > 40 µM |
| CC(C)(C)C(=O)Oc1ccc([N+](=O)[O-])c2cccnc12 [Entry 46, 5-nitroquinolin-8-yl pivalate] |  |  |  |  | ++ (++, 7.1–11.6) | + (+, ≥1.5) |  |  | 0.434 ± 0.1 | > 15 |  |  |  |  |
| CN(C)S(=O)(=O)Oc1ccc([N+](=O)[O-])c2cccnc12 [Entry 48, 5-nitroquinolin-8-yl dimethylsulfamate] | 4.21 ± 1.4 | 2.41 ± 0.8 | 23 | 2.26 ± 0.3 | +++ (+++, >11.6) | + (+, ≥1.5) | 1.73 ± 0.2 | 0.77 ± 0.1 |  |  | does form chelates |  |  | IC50 (hMetAP2; [9]): 0.057 ± 0.015 µM; IC50 (hMetAP1; [10]): > 15 µM; concentration of maximal sirtuin inhibition (biphasic mode) (SIRT1; HUVEC immunoblot, Ac-p53): around 2 μM |
| Cc1ccc(S(=O)(=O)Nc2ccc(N=O)c3cccnc23)cc1 [Entry 54, 4-methyl-N-(5-nitrosoquinolin-8-yl)benzene-sulfonamide] | 1.32 ± 0.2 | 0.59 ± 0.1 | 22 | 0.782 ± 0.13 | − (−, <2.0) | + (+, ≥1.5) | 0.45 ± 0.05 | 0.204 ± 0.02 | > 15 | 10.5 ± 0.9 | formation of chelates |  |  | b = bottom value in the dose-response curve, hMetAP1 (hMetAP1): 18% |
| Cc1ccc(S(=O)(=O)Nc2ccc([N+](=O)[O-])c3cccnc23)cc1 [Entry 55, 4-methyl-N-(5-nitroquinolin-8-yl)benzene-sulfonamide] | 1.46 ± 0.21 | 1.03 ± 0.2 | 21 | 0.783 ± 0.11 | − (−, <2.0) | − (−, >1.5) | 0.82 ± 0.15 | 0.305 ± 0.07 | > 15 | 21 |  | no effect | no effect | b = bottom value in the dose-response curve, hMetAP1 (hMetAP1): 19% |

From paper PMC3767132 (Organic & biomolecular chemistry, 2012)
